Measured values pooled from the literature.
Target: Histone deacetylase 8 (HDAC8, Homo sapiens, UniProt Q9BY41)
Observed: enzyme activity
Action: inhibitor
Sequence (Q9BY41 1-377, as in one of the studies): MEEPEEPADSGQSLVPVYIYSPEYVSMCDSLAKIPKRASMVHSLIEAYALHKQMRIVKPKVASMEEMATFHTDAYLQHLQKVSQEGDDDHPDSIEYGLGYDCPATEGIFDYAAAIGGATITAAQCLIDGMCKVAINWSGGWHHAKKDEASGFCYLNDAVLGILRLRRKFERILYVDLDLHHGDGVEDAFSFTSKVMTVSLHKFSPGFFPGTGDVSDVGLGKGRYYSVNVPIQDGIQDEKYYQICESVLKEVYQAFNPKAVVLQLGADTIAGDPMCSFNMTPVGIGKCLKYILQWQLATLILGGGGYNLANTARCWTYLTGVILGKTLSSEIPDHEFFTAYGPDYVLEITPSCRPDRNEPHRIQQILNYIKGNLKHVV

| Compound | method | IC50 |
| --- | --- | --- |
| CCCON(Cc1ccc(C(=O)NO)cc1)C(=O)Nc1ccc(N(C)C)cc1 | fluorescence | 4.46 µM |
| O=C(CCCCCCC(=O)N[c-]1cccc1)NO.[Fe+2].c1cc[cH-]c1 | fluorescence | 1.36 µM |
| O=C(/C=C/c1ccc(O)c(O)c1)O[C@@H]1C[C@](O)(C(=O)O)C[C@@H](O)[C@H]1O | – | 8.62 µM |
| CCCC[C@H](NC(=O)[C@H](C)c1c(C)[nH]c2ccc(O)cc12)c1ncc(-c2cc3ccccc3nc2OC)[nH]1 | – | > 45 µM |
| CC(C)C[C@H]1CC(=O)N2CCC[C@H]2C(=O)N[C@@H](CCCCCC(=O)NO)C(=O)N[C@@H](Cc2c[nH]c3ccccc23)C(=O)N1 | – | 0.18 µM |
| O=c1c(O)c(-c2ccc(O)c(O)c2)oc2cc(O)cc(O)c12 | – | 7.72 µM |
| CCCON(Cc1ccc(C(=O)NO)cc1)C(=O)Nc1ccccc1 | fluorescence | 4.64 µM |
| Nc1ccc(-c2ccncc2)cc1NC(=O)N1CCCC1 | – | > 33.3 µM |
